Assay results: ChEMBL document CHEMBL1157042, “Triazole incorporated thiazoles as a new class of anticonvulsants: design, synthesis and in vivo screening” (Eur J Med Chem, 2010)
Activity calls are given as the source filed them.

What was measured:
[1] = system: Mus musculus; assay: Anticonvulsant activity in Swiss albino mouse assessed as inhibition of maximum electric shock-induced motor impairment at 300 mg/kg, ip after 4 hrs; format: functional, organism-based; parameters: dose 300 mg/kg
Method in brief: (§1)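 Albino mice of either sex (25–30 g), 6 per group, given drug i.p. in polyethylene glycol at 30, 100 and 300 mg/kg. Maximal electroshock was applied at 0.5 h and 4.0 h. Protection meant abolition of hind limb tonic extension.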

[2] = system: Mus musculus; assay: Anticonvulsant activity in Swiss albino mouse assessed as inhibition of PTZ-induced motor impairment at 300 mg/kg, ip after 0.5 hrs; format: functional, organism-based; parameters: dose 300 mg/kg
Method in brief: (§2)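 Albino mice of either sex (25–30 g), 6 per group. Test compound was given i.p. in polyethylene glycol at 30, 100 or 300 mg/kg, and subcutaneous pentylenetetrazole challenge followed 0.5 h or 4.0 h later. Activity was scored as protection in half or more of the mice.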

[3] = system: Mus musculus; assay: Anticonvulsant activity in ip dosed Swiss albino mouse assessed as inhibition of maximum electric shock-induced motor impairment after 0.5 hrs; format: functional; conditions: read-out: MED
[4] = system: Mus musculus; assay: Anticonvulsant activity in ip dosed Swiss albino mouse assessed as inhibition of PTZ-induced motor impairment after 4 hrs; format: functional; conditions: read-out: MED
Method in brief: (§3)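 Albino mice of either sex (25–30 g), 6 per group, dosed i.p. in polyethylene glycol at 30, 100 or 300 mg/kg. Subcutaneous pentylenetetrazole was given at 0.5 h or 4.0 h, and mice were watched for 30 min. Protection meant no threshold seizure (single clonic spasm episode of at least 5 s). The value is the minimum dose protecting half or more.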

[5] = Neurotoxicity in ip dosed Swiss albino mouse after 0.5 hrs; format: toxicity, organism-based; conditions: in vivo
Method in brief: (§4)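 Albino mice of either sex (25–30 g), 6 per group, received i.p. doses of 30, 100 and 300 mg/kg in polyethylene glycol. Trained mice were tested on the rotorod at 0.5 h and 4.0 h. Neurotoxicity was failure to keep balance on the rod for at least 1 min in each trial. The value recorded is the minimum dose affecting half or more of the mice.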

[6] = Neurotoxicity in ip dosed Swiss albino mouse after 4 hrs; format: toxicity, organism-based; conditions: in vivo; method in brief: as §4
[7] = system: Mus musculus; assay: Anticonvulsant activity in po dosed Swiss albino mouse assessed as inhibition of maximum electric shock-induced motor impairment after 2 hrs; format: functional
Method in brief: (§5)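 Phase IV: same procedure as i.p. phase II (MES protection, or rotorod failure for at least 1 min per trial), but drugs were given orally. Groups of 10 albino mice got a dose range yielding at least three points within 10–90% effect. ED50 or TD50 was read at the indicated time via Litchfield–Wilcoxon.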

[8] = system: Mus musculus; assay: Sedative-hypnotic activity in ip dosed Swiss albino mouse after 24 hrs; format: organism-based; conditions: in vivo
[9] = Toxicity in ip dosed Swiss albino mouse after 24 hrs; format: organism-based; conditions: in vivo
Method in brief: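 Albino mice of either sex (25–30 g), in groups of 10, received a range of i.p. doses in polyethylene glycol until at least three points fell within 10–90% effect. Mortality was scored 24 h after injection.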

[10] = system: Mus musculus; assay: Anticonvulsant activity in Swiss albino mouse assessed as inhibition of PTZ-induced motor impairment at 300 mg/kg, ip after 4 hrs; format: functional, organism-based; parameters: dose 300 mg/kg; method in brief: as §2
[11] = system: Mus musculus; assay: Anticonvulsant activity in ip dosed Swiss albino mouse assessed as inhibition of maximum electric shock-induced motor impairment after 4 hrs; format: functional; conditions: read-out: MED
[12] = system: Mus musculus; assay: Anticonvulsant activity in ip dosed Swiss albino mouse assessed as inhibition of PTZ-induced motor impairment; format: functional
[13] = system: Mus musculus; assay: Anticonvulsant activity in ip dosed Swiss albino mouse assessed as inhibition of maximum electric shock-induced motor impairment; format: functional
[14] = system: Mus musculus; assay: Anticonvulsant activity in Swiss albino mouse assessed as inhibition of maximum electric shock-induced motor impairment at 300 mg/kg, ip after 0.5 hrs; format: functional, organism-based; parameters: dose 300 mg/kg; method in brief: as §1
[15] = system: Mus musculus; assay: Neurotoxicity in Swiss albino mouse at 300 mg/kg, ip after 0.5 hrs; format: toxicity, organism-based; parameters: dose 300 mg/kg, route intraperitoneal; conditions: in vivo
[16] = system: Mus musculus; assay: Neurotoxicity in Swiss albino mouse at 300 mg/kg, ip after 4 hrs; format: toxicity, organism-based; parameters: dose 300 mg/kg, route intraperitoneal; conditions: in vivo
[17] = system: Mus musculus; assay: Anticonvulsant activity in ip dosed Swiss albino mouse assessed as inhibition of PTZ-induced motor impairment after 0.5 hrs; format: functional; conditions: read-out: MED; method in brief: as §3
[18] = organism: Mus musculus; assay: Protective index, ratio of TD50 for neurotoxicity in Swiss albino mouse to ED50 for inhibition of PTZ-induced motor impairment Swiss albino mouse; format: functional
[19] = Neurotoxicity in po dosed Swiss albino mouse after 2 hrs; format: toxicity, organism-based; conditions: in vivo; method in brief: as §5
[20] = system: Mus musculus; assay: Protective index, ratio of TD50 for neurotoxicity in po dosed Swiss albino mouse to ED50 for inhibition of maximal electroshock-induced seizures po dosed Swiss albino mouse; format: functional
[21] = organism: Mus musculus; assay: Ratio of HD50 for hypnotic activity in Swiss albino mouse to ED50 for inhibition of maximal electroshock-induced seizures Swiss albino mouse; format: functional
Method in brief: (§6)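 Ratio of HD50 to i.p. ED50 (scPTZ or MES). HD50, in mg/kg, came from loss of righting reflex in i.p.-dosed albino mice, with a dose range analysed as for phase II ED50.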

[22] = organism: Mus musculus; assay: Ratio of HD50 for hypnotic activity in Swiss albino mouse to ED50 for inhibition of PTZ-induced motor impairment Swiss albino mouse; format: functional; method in brief: as §6
[23] = Neurotoxicity in ip dosed Swiss albino mouse; format: toxicity, organism-based; conditions: in vivo
[24] = organism: Mus musculus; assay: Protective index, ratio of TD50 for neurotoxicity in Swiss albino mouse to ED50 for inhibition of maximal electroshock-induced seizures Swiss albino mouse; format: functional

Cc1ccccc1-n1c(Nc2nc(-c3ccc(Cl)cc3)cs2)n[nH]c1=S
inhibition [1]: inactive | inhibition [2]: inactive | minimal effective dose [3]: 100 mg/kg | minimal effective dose [4]: 300 mg/kg | MTD at 0.5 h [5]: 300 mg/kg | MTD at 4 h [6]: 300 mg/kg

O=C1NC(=O)C(c2ccccc2)(c2ccccc2)N1 [PHENYTOIN]
ED50 [7]: 9.16 mg/kg | HD50 [8]: 182 mg/kg | LD50 at 24 h [9]: 224 mg/kg | inhibition [2]: inactive | inhibition [10]: inactive | minimal effective dose [3]: 30 mg/kg | minimal effective dose [11]: 30 mg/kg | MTD at 0.5 h [5]: 100 mg/kg | MTD at 4 h [6]: 100 mg/kg | ED50 [12]: > 300 mg/kg

CCC1(c2ccccc2)C(=O)NC(=O)NC1=O [PHENOBARBITAL]
minimal effective dose [3]: 100 mg/kg | minimal effective dose [11]: 30 mg/kg | MTD at 0.5 h [5]: 100 mg/kg | MTD at 4 h [6]: 300 mg/kg | ED50 [13]: 21.8 mg/kg | ED50 [12]: 13.2 mg/kg

Cc1ccc(-n2c(Nc3nc(-c4ccccc4)cs3)n[nH]c2=S)cc1
inhibition [14]: inactive | inhibition [10]: inactive | Activity [15]: Non-toxic | Activity [16]: Non-toxic | minimal effective dose [11]: 300 mg/kg | minimal effective dose [17]: 300 mg/kg

Cc1ccccc1-n1c(Nc2nc(-c3ccccc3)cs2)n[nH]c1=S
inhibition [1]: inactive | inhibition [2]: inactive | inhibition [10]: inactive | Activity [15]: Non-toxic | minimal effective dose [3]: 100 mg/kg | MTD at 4 h [6]: 300 mg/kg

NC(=O)N1c2ccccc2C=Cc2ccccc21 [CARBAMAZEPINE]
ED50 [13]: 8.8 mg/kg | ED50 [12]: > 100 mg/kg

O=[N+]([O-])c1ccc(-c2csc(Nc3n[nH]c(=S)n3-c3ccccc3)n2)cc1
inhibition [14]: inactive | inhibition [2]: inactive | inhibition [10]: inactive | minimal effective dose [11]: 300 mg/kg | MTD at 0.5 h [5]: 300 mg/kg | MTD at 4 h [6]: 300 mg/kg

CCC1(C)CC(=O)NC1=O (centres undefined) [ETHOSUXIMIDE]
inhibition [14]: inactive | inhibition [1]: inactive | inhibition [2]: inactive | Activity [15]: Non-toxic | Activity [16]: Non-toxic | minimal effective dose [17]: 100 mg/kg | minimal effective dose [4]: 300 mg/kg

COc1ccc(-n2c(Nc3nc(-c4ccc(Cl)cc4)cs3)n[nH]c2=S)cc1
Ratio TD50/ED50 [18]: 2.4 | TD50 at 2 h [19]: 735 mg/kg | Ratio TD50/ED50 [20]: 13.4 | ED50 [7]: 54.8 mg/kg | HD50 [8]: 867 mg/kg | LD50 at 24 h [9]: 946 mg/kg | Ratio [21]: 36.27 | Ratio [22]: 4.85 | inhibition [10]: inactive | Activity [15]: Non-toxic | Activity [16]: Non-toxic | minimal effective dose [3]: 30 mg/kg | minimal effective dose [11]: 100 mg/kg | minimal effective dose [17]: 300 mg/kg | TD50 [23]: 439 mg/kg | ED50 [13]: 23.9 mg/kg | ED50 [12]: 179 mg/kg | Ratio TD50/ED50 [24]: 18.3

CCCC(CCC)C(=O)[O-].[Na+] [VALPROATE SODIUM]
ED50 [12]: 149 mg/kg

S=c1[nH]nc(Nc2nc(-c3ccccc3)cs2)n1-c1ccccc1
inhibition [1]: inactive | inhibition [2]: inactive | Activity [15]: Non-toxic | minimal effective dose [3]: 300 mg/kg | minimal effective dose [4]: 300 mg/kg | MTD at 4 h [6]: 300 mg/kg

Cc1ccccc1-n1c(Nc2nc(-c3ccc([N+](=O)[O-])cc3)cs2)n[nH]c1=S
minimal effective dose [3]: 100 mg/kg | minimal effective dose [11]: 100 mg/kg | minimal effective dose [17]: 100 mg/kg | minimal effective dose [4]: 300 mg/kg | MTD at 0.5 h [5]: 300 mg/kg | MTD at 4 h [6]: 100 mg/kg

Cc1ccccc1-n1c(Nc2nc(-c3ccc(Br)cc3)cs2)n[nH]c1=S
Ratio TD50/ED50 [18]: 8.3 | TD50 at 2 h [19]: 884 mg/kg | Ratio TD50/ED50 [20]: 17.7 | ED50 [7]: 49.9 mg/kg | HD50 [8]: 632 mg/kg | LD50 at 24 h [9]: 834 mg/kg | Ratio [21]: 47.16 | Ratio [22]: 7.74 | Activity [15]: Non-toxic | Activity [16]: Non-toxic | minimal effective dose [3]: 30 mg/kg | minimal effective dose [11]: 30 mg/kg | minimal effective dose [17]: 100 mg/kg | minimal effective dose [4]: 300 mg/kg | TD50 [23]: 684 mg/kg | ED50 [13]: 13.4 mg/kg | ED50 [12]: 81.6 mg/kg | Ratio TD50/ED50 [24]: 51

S=c1[nH]nc(Nc2nc(-c3ccc(Cl)cc3)cs2)n1-c1ccccc1
inhibition [14]: inactive | inhibition [2]: inactive | inhibition [10]: inactive | Activity [15]: Non-toxic | Activity [16]: Non-toxic | minimal effective dose [11]: 300 mg/kg
